According to publication PMC10975593 (ACS Omega, 2024):

How the values were obtained:
HOP-92 = assay: NCI 60-cell line screen; type: cell-based, human
SW-620 = assay: NCI 60-cell line screen; type: cell-based, human
Method in brief: (§1)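 Test compounds were submitted to the National Cancer Institute and run under NCI's standard 60-cell-line protocols. Read-outs were taken from percent-growth versus log-concentration curves.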

LOX IMVI = assay: NCI 60-cell line screen; type: cell-based, human
CAKI-1 = assay: NCI 60-cell line screen; type: cell-based, human
HOP-62 = assay: NCI 60-cell line screen; type: cell-based, human
K-562 = assay: NCI 60-cell line screen; type: cell-based, human
M14 = assay: NCI 60-cell line screen; type: cell-based, human
HCT-15 = assay: NCI 60-cell line screen; type: cell-based, human
SN12C = assay: NCI 60-cell line screen; type: cell-based, human
Method in brief: as §1

[1] = system: MCF-7 and A549 cancer cell lines; assay: MTT assay, range over both cell lines; type: cell-based; details: read-out: IC50 values, range
Method in brief: (§2)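 A549 in DMEM and MCF-7 in RPMI, each with 10% heat-inactivated FBS, 1% penicillin/streptomycin and 2 mmol/L glutamine at 37 °C, 5% CO2. Seeded at 2000 (A549) or 10,000 (MCF-7) cells/well and attached 24 h. Then 72 h with test compound at varying concentrations. MTT (5 mg/mL stock) added for 4 h at 37 °C, formazan dissolved in DMSO, absorbance read at 450/540 nm. Triplicates in three separate experiments.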

ACHN = assay: NCI 60-cell line screen; type: cell-based, human
A549 cancer cell line = assay: MTT assay; type: cell-based; details: Homo sapiens, A549, 72 h
Method in brief: as §2

HT29 = assay: NCI 60-cell line screen; type: cell-based, human
HS 578T = assay: NCI 60-cell line screen; type: cell-based, human
UO-31 = assay: NCI 60-cell line screen; type: cell-based, human
Method in brief: as §1

SF-539 = assay: NCI 60-cell line screen; type: cell-based, human
Method in brief: as §1

Staphylococcus aureus = assay: Disc diffusion antimicrobial test; type: cell-based; details: Staphylococcus aureus, 24 h, read-out: zone of inhibition (diameter of inhibition)
Method in brief: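 Disc diffusion on nutrient agar, test compound at 100 μg/mL with DMSO as solvent. Plates incubated at 37 °C for 24 h after inoculation, then zone of inhibition measured and compared with standards. Controls were DMSO, amoxicillin, ciprofloxacin and tetracycline.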

Fibro cell line = assay: % inhibition on normal cell line; type: cell-based
HL-60(TB) = assay: cells; details: Homo sapiens
EKVX = assay: NCI 60-cell line screen; type: cell-based, human
OVCAR-4 = assay: NCI 60-cell line screen; type: cell-based, human
DU-145 = assay: NCI 60-cell line screen; type: cell-based, human
SK-OV-3 = assay: NCI 60-cell line screen; type: cell-based, human
Method in brief: as §1

A498 = assay: NCI 60-cell line screen; type: cell-based, human
U251 = assay: NCI 60-cell line screen; type: cell-based, human
Method in brief: as §1

O=C(CN1CCN(CC(=O)Nc2nc3ccccc3s2)CC1)Nc1ccc([N+](=O)[O-])cc1 [OMS14, N-(benzo[d]thiazol-2-yl)-2-(4-(2-((4-nitrophenyl)amino)-2-oxoethyl)piperazin-1-yl)acetamide]
TGI (HOP-92; HOP-92, non-small cell lung cancer): 8.3 µM
GI50 (HOP-92; Homo sapiens, HOP-92): 2.3 µM
IC50 (HOP-92; Homo sapiens, HOP-92): 9.1 µM
CC50 (HOP-92; Homo sapiens, HOP-92, read-out: LC50): 89.1 µM
GI50 (SW-620; Homo sapiens, SW-620): 0.8 µM
IC50 (SW-620; Homo sapiens, SW-620): 1.1 µM
CC50 (SW-620; Homo sapiens, SW-620, read-out: LC50): 87.1 µM
TGI (SW-620; SW-620, colon cancer): 5.9 µM
GI50 (LOX IMVI; Homo sapiens): 1.6 µM
IC50 (LOX IMVI; Homo sapiens): 2.8 µM
CC50 (LOX IMVI; Homo sapiens, read-out: LC50): 6.2 µM
TGI (LOX IMVI; melanoma): 3.2 µM
TGI (CAKI-1; CAKI-1, renal cancer): 3.6 µM
GI50 (CAKI-1; Homo sapiens, CAKI-1): 0.9 µM
IC50 (CAKI-1; Homo sapiens, CAKI-1): 2 µM
CC50 (CAKI-1; Homo sapiens, CAKI-1, read-out: LC50): 16.2 µM
TGI (HOP-62; HOP-62, non-small cell lung cancer): 3.7 µM
GI50 (HOP-62; Homo sapiens, HOP-62): 1.7 µM
IC50 (HOP-62; Homo sapiens, HOP-62): 3.2 µM
CC50 (HOP-62; Homo sapiens, HOP-62, read-out: LC50): 8.3 µM
GI50 (K-562; Homo sapiens, K562): 2.6 µM
IC50 (K-562; Homo sapiens, K562): 3 µM
CC50 (K-562; Homo sapiens, K562, read-out: LC50): > 100 µM
TGI (K-562; K-562, leukemia): 100 µM
GI50 (M14; Homo sapiens, M14): 1.7 µM
IC50 (M14; Homo sapiens, M14): 3 µM
CC50 (M14; Homo sapiens, M14, read-out: LC50): 8.3 µM
TGI (M14; M14, melanoma): 3.8 µM
TGI (HCT-15; HCT-15, colon cancer): 3.7 µM
GI50 (HCT-15; Homo sapiens, HCT-15): 1.7 µM
IC50 (HCT-15; Homo sapiens, HCT-15): 2.8 µM
CC50 (HCT-15; Homo sapiens, HCT-15, read-out: LC50): 7.9 µM
GI50 (SN12C; Homo sapiens): 1.9 µM
IC50 (SN12C; Homo sapiens): 3.5 µM
CC50 (SN12C; Homo sapiens, read-out: LC50): > 100 µM
TGI (SN12C; renal cancer): 5.4 µM
IC50 [1]: 22.1 to 61 µM
GI50 (ACHN; Homo sapiens): 1.1 µM
IC50 (ACHN; Homo sapiens): 2.1 µM
CC50 (ACHN; Homo sapiens, read-out: LC50): 22.9 µM
TGI (ACHN; renal cancer): 4.4 µM
IC50 (A549 cancer cell line): 26.1 µM
inhibition at 100 µM (A549 cancer cell line; read-out: experimental % of inhibition on A549 cancer cell line): 90.6%
TGI (HT29; HT29, colon cancer): 3.6 µM
GI50 (HT29; Homo sapiens, HT-29): 1.3 µM
IC50 (HT29; Homo sapiens, HT-29): 2.1 µM
CC50 (HT29; Homo sapiens, HT-29, read-out: LC50): 10.2 µM
TGI (HS 578T; HS 578T, breast cancer): 8.5 µM
GI50 (HS 578T; Homo sapiens, Hs-578T): 2.4 µM
IC50 (HS 578T; Homo sapiens, Hs-578T): 8.9 µM
CC50 (HS 578T; Homo sapiens, Hs-578T, read-out: LC50): > 100 µM
GI50 (UO-31; Homo sapiens, UO-31): 1.3 µM
IC50 (UO-31; Homo sapiens, UO-31): 2.5 µM
CC50 (UO-31; Homo sapiens, UO-31, read-out: LC50): 8.5 µM
TGI (UO-31; UO-31, renal cancer): 3.3 µM
GI50 (SF-539; Homo sapiens, SF-539): 2 µM
IC50 (SF-539; Homo sapiens, SF-539): 4.3 µM
CC50 (SF-539; Homo sapiens, SF-539, read-out: LC50): 20 µM
TGI (SF-539; SF-539, CNS cancer): 5.5 µM
zone of inhibition at 100 µg/mL (Staphylococcus aureus): 15 mm
inhibition at 10 µM (Fibro cell line; read-out: %inhibition at 10 μM): 49.4%
inhibition at 100 µM (Fibro cell line; read-out: %inhibition at 100 μM): 70.5%
GI50 (HL-60(TB); HL-60): 2.5 µM
IC50 (HL-60(TB); HL-60): 4.4 µM
CC50 (HL-60(TB); HL-60, read-out: LC50): 81.3 µM
GI50 (EKVX; Homo sapiens): 2 µM
IC50 (EKVX; Homo sapiens): 3.8 µM
CC50 (EKVX; Homo sapiens, read-out: LC50): 27.5 µM
TGI (EKVX; non-small cell lung cancer): 4.9 µM
GI50 (OVCAR-4; Homo sapiens, OVCAR-4): 2.4 µM
IC50 (OVCAR-4; Homo sapiens, OVCAR-4): 5.2 µM
CC50 (OVCAR-4; Homo sapiens, OVCAR-4, read-out: LC50): 75.9 µM
TGI (OVCAR-4; OVCAR-4, ovarian cancer): 8.3 µM
TGI (DU-145; DU-145, prostate cancer): 7.9 µM
GI50 (DU-145; Homo sapiens, DU-145): 2.2 µM
IC50 (DU-145; Homo sapiens, DU-145): 3.5 µM
CC50 (DU-145; Homo sapiens, DU-145, read-out: LC50): 38.9 µM
GI50 (SK-OV-3; Homo sapiens, SK-OV-3): 2.2 µM
IC50 (SK-OV-3; Homo sapiens, SK-OV-3): 6.6 µM
CC50 (SK-OV-3; Homo sapiens, SK-OV-3, read-out: LC50): > 100 µM
TGI (SK-OV-3; SK-OV-3, ovarian cancer): 8.1 µM
TGI (A498; A498, renal cancer): 3.7 µM
GI50 (A498; Homo sapiens, A498): 1.7 µM
IC50 (A498; Homo sapiens, A498): 3.8 µM
CC50 (A498; Homo sapiens, A498, read-out: LC50): 7.9 µM
GI50 (U251; Homo sapiens, U-251): 2.6 µM
IC50 (U251; Homo sapiens, U-251): 3.5 µM
CC50 (U251; Homo sapiens, U-251, read-out: LC50): 50.1 µM
TGI (U251; U251, CNS cancer): 11.0 µM
